Tests used:
[1] = target: T1, Polyunsaturated fatty acid 5-lipoxygenase (Rattus norvegicus) (UniProt P12527); test: Percent inhibition against RBL-1 5-LO in vitro at 30 uM; format: cell-based
T1 sequence (whole entry): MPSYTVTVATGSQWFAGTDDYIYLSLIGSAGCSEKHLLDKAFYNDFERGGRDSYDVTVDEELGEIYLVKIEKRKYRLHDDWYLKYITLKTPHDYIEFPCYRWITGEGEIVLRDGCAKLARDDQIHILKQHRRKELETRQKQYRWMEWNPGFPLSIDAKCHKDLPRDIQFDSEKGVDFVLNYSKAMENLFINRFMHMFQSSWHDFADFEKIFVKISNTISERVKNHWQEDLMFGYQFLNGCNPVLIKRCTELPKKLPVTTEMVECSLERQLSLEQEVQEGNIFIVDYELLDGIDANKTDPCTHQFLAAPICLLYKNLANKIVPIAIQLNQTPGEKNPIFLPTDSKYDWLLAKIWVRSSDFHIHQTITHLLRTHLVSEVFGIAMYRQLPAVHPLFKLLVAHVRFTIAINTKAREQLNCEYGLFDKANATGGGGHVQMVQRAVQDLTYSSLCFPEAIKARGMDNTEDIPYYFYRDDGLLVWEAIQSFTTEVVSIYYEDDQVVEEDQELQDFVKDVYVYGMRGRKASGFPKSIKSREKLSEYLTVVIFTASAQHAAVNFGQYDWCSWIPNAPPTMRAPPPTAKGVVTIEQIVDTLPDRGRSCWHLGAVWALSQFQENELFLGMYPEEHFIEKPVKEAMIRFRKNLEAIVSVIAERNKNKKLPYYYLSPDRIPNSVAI
Method in brief: (§1)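 200-μL incubations held the 20000g supernatant of 1.5 million homogenized RBL-1 cells plus compound. Radiolabeled arachidonic acid started the reaction; acidification and ether extraction ended it. Product was resolved by TLC and counted by liquid scintillation, in triplicate. Inhibition was taken from the ratio of product formed with and without inhibitor.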

[2] = target: T2, Polyunsaturated fatty acid 5-lipoxygenase (Rattus norvegicus, UniProt P12527); test: In vitro inhibitory activity against RBL-1 5-LO; format: cell-based
T2 sequence (P12527 whole entry): T1 sequence (whole entry)

[3] = tested on: Seed linoleate 15-lipoxygenase (Glycine max); test: Compound was tested for the percent of inhibition against soybean 15-LO (at 100 uM)
[4] = target: T2, Polyunsaturated fatty acid 5-lipoxygenase; test: Compound was tested for its inhibition activity against the 5-LO in isolated enzyme
Method in brief: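 5-LO from the 20000g supernatant of 1.5 million homogenized RBL-1 cells, in 200-μL incubations across a range of compound concentrations. Reaction started with radiolabeled arachidonic acid and stopped by acidification and ether extraction. Products were separated from substrate by TLC and counted by liquid scintillation, in triplicate.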

[5] = target: T1, Polyunsaturated fatty acid 5-lipoxygenase (Rattus norvegicus); test: Compound was tested for the percent of inhibition against 5-LO at 10 uM; method in brief: as §1
[6] = target: Prostaglandin G/H synthase 1 (Ovis aries) (UniProt P05979); test: Compound was tested for the percent of inhibition against sheep seminal vesicle cyclooxygenase at 100 uM
[7] = target: T2, Polyunsaturated fatty acid 5-lipoxygenase; test: Compound was tested for its inhibition activity against 5-LO of the whole cell in vitro in rat.
[8] = target: T3, Polyunsaturated fatty acid lipoxygenase ALOX12 (Homo sapiens) (UniProt P18054); test: Compound was tested for the percent of inhibition against 12-LO at 10 uM; format: functional
T3 sequence (whole entry): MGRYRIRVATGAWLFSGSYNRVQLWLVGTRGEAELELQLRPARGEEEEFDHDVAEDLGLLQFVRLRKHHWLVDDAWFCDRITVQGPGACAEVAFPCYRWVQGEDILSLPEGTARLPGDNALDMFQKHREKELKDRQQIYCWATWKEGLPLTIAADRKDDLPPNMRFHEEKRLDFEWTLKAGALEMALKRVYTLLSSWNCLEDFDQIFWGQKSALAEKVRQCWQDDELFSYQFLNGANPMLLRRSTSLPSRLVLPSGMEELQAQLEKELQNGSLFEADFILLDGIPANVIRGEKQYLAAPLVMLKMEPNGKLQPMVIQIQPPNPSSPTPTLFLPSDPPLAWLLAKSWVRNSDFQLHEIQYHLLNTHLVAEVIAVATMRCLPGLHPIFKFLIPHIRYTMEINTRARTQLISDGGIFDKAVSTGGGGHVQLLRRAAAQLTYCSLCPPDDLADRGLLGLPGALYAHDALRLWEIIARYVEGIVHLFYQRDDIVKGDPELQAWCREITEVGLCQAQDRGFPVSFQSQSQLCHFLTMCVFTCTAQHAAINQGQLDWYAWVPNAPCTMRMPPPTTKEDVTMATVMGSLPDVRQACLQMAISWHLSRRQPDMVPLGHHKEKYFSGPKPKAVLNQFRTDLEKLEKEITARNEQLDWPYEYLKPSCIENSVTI
Method in brief: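 The RBL-1 enzyme was replaced by human platelet 12-lipoxygenase, soybean 15-lipoxygenase or sheep seminal vesicle cyclooxygenase. Reactions were started with radiolabeled arachidonic acid and stopped by acidification and ether extraction. Products were separated by TLC and counted by liquid scintillation, in triplicate. Inhibition was taken from the ratio of product formed with and without inhibitor.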

[9] = target: T1, Polyunsaturated fatty acid 5-lipoxygenase (Rattus norvegicus); test: Percent inhibition against RBL-1 5-LO in vitro at 300 uM; format: cell-based
Method in brief: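 20000g supernatant from 1.5 million homogenized RBL-1 cells, with test compound, in 200-μL incubations. Reactions were started with radiolabeled arachidonic acid and stopped by acidification and ether extraction. Products were separated from unconverted substrate by TLC and counted by liquid scintillation. Inhibition was taken from product formed with versus without inhibitor. Run in triplicate.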

[10] = target: T1, Polyunsaturated fatty acid 5-lipoxygenase (Rattus norvegicus); test: Percent inhibition against RBL-1 5-LO in vitro at 10 uM; format: cell-based; method in brief: as §1
[11] = target: T1, Polyunsaturated fatty acid 5-lipoxygenase (Rattus norvegicus); test: Percent inhibition against RBL-1 5-LO in vitro at 100 uM; format: cell-based; method in brief: as §1

Sequence of Prostaglandin G/H synthase 1 (Ovis aries) (P05979 whole entry, looked up): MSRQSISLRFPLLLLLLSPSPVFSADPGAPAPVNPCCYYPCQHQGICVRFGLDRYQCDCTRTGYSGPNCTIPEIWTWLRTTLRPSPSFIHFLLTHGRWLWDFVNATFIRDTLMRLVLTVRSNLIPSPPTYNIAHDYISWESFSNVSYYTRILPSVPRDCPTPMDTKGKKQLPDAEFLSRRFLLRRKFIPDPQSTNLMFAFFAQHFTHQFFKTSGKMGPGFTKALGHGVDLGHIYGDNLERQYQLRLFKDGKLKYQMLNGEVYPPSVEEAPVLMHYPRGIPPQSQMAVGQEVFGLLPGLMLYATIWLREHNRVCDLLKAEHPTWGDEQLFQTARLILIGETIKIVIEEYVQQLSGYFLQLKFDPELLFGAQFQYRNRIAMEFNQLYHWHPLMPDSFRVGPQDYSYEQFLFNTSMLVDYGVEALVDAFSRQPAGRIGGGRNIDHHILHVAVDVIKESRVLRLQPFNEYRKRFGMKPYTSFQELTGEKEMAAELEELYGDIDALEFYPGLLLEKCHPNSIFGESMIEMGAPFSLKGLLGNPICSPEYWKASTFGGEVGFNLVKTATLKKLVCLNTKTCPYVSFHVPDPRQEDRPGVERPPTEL

| IC50 [2] | SMILES | other results |
| --- | --- | --- |
| – | CN(O)S(=O)(=O)c1ccc2ccccc2c1 | inhibition [1]: 6% |
| 0.064 µM | Cc1cc(C)c(-c2ccc(C(=O)N(C)O)cc2)c(C)c1 | – |
| 190 µM | O=C(NO)c1ccc(O)cc1 | – |
| 14 µM | O=C(NO)c1ccc2ccccc2c1 | – |
| 6.5 µM | CCCCCCCOc1ccc2cc(C(=O)NO)ccc2c1 | – |
| 0.1 µM | O=C(/C=C/c1ccc2ccccc2c1)N(O)C1CCCCC1 | – |
| 110 µM | O=C(NO)c1ccccc1 [BENZOHYDROXAMATE] | – |
| 1.3 µM | CN(O)C(=O)c1ccc2ccccc2c1 | – |
| 0.47 µM | C/C(=C\c1ccc2ccccc2c1)C(=O)N(C)O | – |
| 2.9 µM | CCCCC/C=C\CCOc1ccc2cc(C(=O)NO)ccc2c1 | – |
| 27 µM | O=C(NO)c1ccc(C(F)(F)F)cc1 | – |
| 0.18 µM | O=C(NO)c1ccc(-c2cccc3ccccc23)cc1 | – |
| 19 µM | O=C(Cc1ccc2ccccc2c1)NO | – |
| 23 µM | O=C(NO)c1ccc([N+](=O)[O-])cc1 | – |
| 0.33 µM | O=C(NO)c1ccc(-c2ccc3ccccc3c2)cc1 | – |
| > 400 µM | Nc1ccc(C(=O)NO)cc1 | – |
| 46 µM | O=C(C#Cc1ccccc1)NO | – |
| 300 µM | O=C(Cc1ccccc1)NO [PHENYLACETOHYDROXAMIC ACID] | – |
| 0.12 µM | C/C(=C\C(=O)N(C)O)c1ccc2ccccc2c1 | – |
| – | O=C(NO)c1ccc(-c2ccccc2)cc1 | inhibition [3]: 30%; IC50 [4]: 4 µM; inhibition [5]: 86%; inhibition [6]: 50%; IC50 [7]: 3.3 µM; inhibition [8]: 86% |
| 0.022 µM | Cc1cc(C)c(-c2ccc(/C=C/C(=O)N(C)O)cc2)c(C)c1 | – |
| 27 µM | O=C(CCCc1ccccc1)NO [PHENYLBUTYRYLHYDROXAMIC ACID] | – |
| – | CO/C(=N\O)c1ccc2ccccc2c1 | inhibition [9]: 74% |

| IC50 [2] | SMILES | other results |
| --- | --- | --- |
| – | NNC(=O)c1ccc2ccccc2c1 | inhibition [9]: 6% |
| 43 µM | O=C(NO)c1cccc2ccccc12 | – |
| 15 µM | O=C(NO)c1ccc(I)cc1 | – |
| – | CCCCCCCCCOc1ccc2cc(C(=O)NO)ccc2c1 | inhibition [10]: 33% |
| 12 µM | O=C(/C=C/c1ccccc1)NO | – |
| 65 µM | Cc1ccc(C(=O)NO)cc1 | – |
| – | NC(=O)c1ccc2ccccc2c1 | inhibition [9]: 9% |
| 27 µM | O=C(Cc1cccc2ccccc12)NO | – |
| 0.052 µM | O=C(/C=C/c1ccc2ccccc2c1)N(O)c1ccccc1 | – |
| – | CCCCCCCCCCCCOc1ccc2cc(C(=O)NO)ccc2c1 | inhibition [10]: 11% |
| 31 µM | O=C(/C=C\c1ccccc1)NO | – |
| 7.1 µM | CCCCCCCCOc1ccc2cc(C(=O)NO)ccc2c1 | – |
| – | O=C(O)c1ccc2ccccc2c1 | inhibition [9]: 0% |
| 61 µM | N#Cc1ccc(C(=O)NO)cc1 | – |
| – | O=S(=O)(NO)c1ccc2ccccc2c1 | inhibition [11]: 51% |
| 0.082 µM | CC(C)N(O)C(=O)/C=C/c1ccc2ccccc2c1 | – |
| 14 µM | O=C(NO)c1ccc(Br)cc1 | – |
| 87 µM | O=C(CCc1ccccc1)NO | – |
| – | O=C(CO)c1ccc2ccccc2c1 | inhibition [11]: 15% |
| – | CONC(=O)c1ccc2ccccc2c1 | inhibition [1]: 0% |
| 8.2 µM | COc1ccc2cc(C(=O)NO)ccc2c1 | – |
| 0.1 µM | CN(O)C(=O)/C=C/c1ccc2ccccc2c1 | – |
| 0.29 µM | Cc1cc(C)c(-c2ccc(C(=O)NO)cc2)c(C)c1 | – |
